Jurkat viability: cytotoxicity toward Jurkat T cells, primary screen, cytotoxicity control, cell-based, Jurkat E6.1, 60K MLSMR library; 1.2% of 56,000 active; Jurkat E6.1 viability, ATP luminescence, 48 h; inhibition, % at 4 µM;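 active = inhibition above the mean inhibition of all tested compounds plus 3 SD, cut at about 28% in these data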
Fibroblast inh: antiproliferative effect on LL 47 fibroblasts – human, LL 47 cells, CellTiter-Glo luminescence, primary screen; 1.1% of 85,000 active; viability, % at 10 µM; LL 47 human lung fibroblast viability, ATP luminescence; hits give low values;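 active = viability at or below 50% in the single dose screen; inactive = viability above 50%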;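 note: compound exposure lasted 72 h before the ATP readout; 100% = median luminescence of untreated cell-only wells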
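Assay system: human lung fibroblast line LL 47, low passage. Input: 1,150 fibroblasts seeded per well. Times: overnight cell rest, 72 h compound treatment at 37 °C. Evaluation: % viability of median cell-only signal. Technique: luminescent ATP detection, CellTiter-Glo. Control set: cell-only wells, no compound.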
H69AR growth 86K: proliferation blockers of H69AR lung cancer cells, primary screen, cell-based, human, 86K library | viability, % at 10 µM | 6% of 85,000 active | AID 598, 2007 | H69AR lung tumor viability, ATP luminescence, 72 h; hits give low values;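 active = viability at or below 40%; inactive = viability above 40%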;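 note: multidrug resistant small cell line overexpressing MRP-1 efflux transporter; 100% = mean luminescence of untreated control wells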
HUVEC inhibit: inhibitors of HUVEC proliferation, primary screen, cell-based, 384-well; 1.1% of 86,000 active; AID 648, 2007; CellTiter-Glo luminescence, 72 h; hits give low values; viability, % at 10 µM (by protocol);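 active = viability at or below 30%; inactive = viability above 30%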;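 note: 100% = median luminescence of DMSO-only cell control wells on each plate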
PTK2B oligo ant: antagonists of Pyk2 self-association, primary screen, Q293 cells, FERM NanoBiT luminescence, HTS; Protein-tyrosine kinase 2-beta (Homo sapiens), Q14289; hits give low values; z-score (the deposit names both 25 µM and 10 µM); 0.83% of 99,000 active; AID 1347419, 2020;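 active = Z-score of -3 or lower, scaled per plate to the spread of control and sample wells; inactive = z-score above -3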;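 note: negative z-score means lost luminescence so less FERM oligomerization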
Target sequence (Q14289 whole entry, looked up): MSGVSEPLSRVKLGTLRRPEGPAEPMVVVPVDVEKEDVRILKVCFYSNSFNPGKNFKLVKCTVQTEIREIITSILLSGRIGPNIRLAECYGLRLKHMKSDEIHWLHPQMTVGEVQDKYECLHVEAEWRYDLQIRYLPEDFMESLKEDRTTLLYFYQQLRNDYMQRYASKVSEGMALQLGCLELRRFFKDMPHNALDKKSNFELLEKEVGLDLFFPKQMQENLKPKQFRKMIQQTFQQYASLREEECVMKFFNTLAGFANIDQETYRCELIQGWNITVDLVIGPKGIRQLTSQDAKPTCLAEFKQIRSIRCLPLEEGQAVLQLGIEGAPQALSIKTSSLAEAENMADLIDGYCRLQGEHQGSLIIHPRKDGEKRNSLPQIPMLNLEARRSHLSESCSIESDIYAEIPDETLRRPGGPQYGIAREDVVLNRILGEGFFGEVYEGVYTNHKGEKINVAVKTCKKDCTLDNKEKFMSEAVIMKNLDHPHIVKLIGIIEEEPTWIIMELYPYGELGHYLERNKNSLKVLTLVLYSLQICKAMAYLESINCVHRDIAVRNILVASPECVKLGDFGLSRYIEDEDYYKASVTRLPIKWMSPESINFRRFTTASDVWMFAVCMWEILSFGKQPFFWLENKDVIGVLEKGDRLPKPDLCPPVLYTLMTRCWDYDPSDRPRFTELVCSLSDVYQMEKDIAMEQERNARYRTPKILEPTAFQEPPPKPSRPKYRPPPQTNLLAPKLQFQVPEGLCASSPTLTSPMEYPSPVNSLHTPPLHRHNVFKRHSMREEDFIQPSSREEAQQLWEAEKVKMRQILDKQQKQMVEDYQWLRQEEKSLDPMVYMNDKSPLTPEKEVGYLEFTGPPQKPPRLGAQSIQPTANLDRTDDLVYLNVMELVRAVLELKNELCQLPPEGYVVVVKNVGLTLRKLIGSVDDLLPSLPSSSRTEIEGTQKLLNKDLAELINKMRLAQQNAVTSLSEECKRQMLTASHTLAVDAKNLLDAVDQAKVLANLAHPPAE
F-actin modifier: modifiers of F-actin cytoskeleton organization, primary screen, imaging, HUVEC, phalloidin staining, high-content imaging; HUVEC TNFa F-actin phalloidin imaging; inhibition, % at 2 µM; 0.18% of 91,000 active;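 active = inhibition above the batch mean plus 3 SD and confirmed as a hit by visual image inspection, cut at about 30% in these data, passing the limit was not always enough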
An asterisk follows results filed as active; x = not tested or not shown. Most compounds without a hit are left out; they make up all but 6% or so of the library.

SMILES	Jurkat viability	Fibroblast inh	H69AR growth 86K	HUVEC inhibit	PTK2B oligo ant	F-actin modifier
CC(C)Cn1c(SCC(=O)N2CCN(S(=O)(=O)c3ccccc3)CC2)nc2ccccc21	10.8	95.4	31.5*	82.0	-0.84	-32.3
Cn1c(/C=C/c2ccc([N+](=O)[O-])o2)nc2ccccc2c1=O	x	5.2*	-0.5*	15.6*	-0.02	-42.1
Cc1occc1-c1nnc2sc(-c3ccc(-c4ccc(Cl)cc4)o3)nn12	0.6	x	x	x	x	x
Cc1ccc(N2CC(C(=O)Nc3nccs3)CC2=O)cc1Cl (centres undefined)	x	28.6*	86.8	17.2*	-0.63	-8.1
O=C(NC1CCCCCCC1)c1ccc(CNc2c(N3CCOCC3)c(=O)c2=O)cc1	2.4	91.5	93.4	92.3	x	x
COc1ccccc1NC(=O)c1ccc(-c2ccccc2F)o1	8.5	90.7	52.7	75.1	-2.22	4.0
O=C(CC1Oc2ccccc2NC1=O)NCc1ccccc1 (centres undefined)	3.7	99.1	96.5	97.0	x	-16.5
COc1ccc(CNC(=O)COC(=O)c2cnccn2)cc1	x	103.1	96.4	101.8	0.37	-3.2
CCOC(=O)c1c(C)c(C(=O)Nc2cc(F)ccc2F)c(C)n1C	40.0*	66.1	19.5*	55.2	x	x
CC1=Nc2ccccc2/C1=C/c1sc(=N)n(-c2nccs2)c1O	x	52.5	2.9*	51.7	0	-11.5
CCCn1c(SCC(=O)Nc2ccc3c(c2)OCCO3)nnc1-c1ccco1	-4.4	x	x	x	0.36	-2.1
CCN1CCN(c2nc3ccccc3nc2C(C#N)C(=O)OC2CCCCC2)CC1 (centres undefined)	3.0	80.7	49.9	37.4	-1.42	-42.1
COc1ccc(CNC(=O)C(c2ccc(C)o2)N(C(=O)c2csnn2)c2ccc(C(C)C)cc2)cc1 (centres undefined)	x	99.5	38.3*	107.0	-0.89	6.2
Cc1ccc2nc(SCCC(=O)O)cc(C)c2c1	x	94.7	75.4	82.9	0.38	4.1
COc1ccccc1OCC(=O)Nc1oc(-c2ccccc2)c(-c2ccccc2)c1C#N	-6.3	99.6	105.7	81.0	-3.71*	4.2
COc1ccc(Nc2nc(N3CCCCC3)nc(N3CCCCC3)n2)c(OC)c1	-2.9	93.5	85.8	96.3	0.09	x
CCN(CC)c1ccc(Nc2nc(N3CCOCC3)c3ccccc3n2)cc1	x	88.1	31.8*	81.0	-0.28	17.2
COc1ccccc1OCc1nc2c3c(-c4ccccc4)c(-c4ccccc4)oc3ncn2n1	-2.8	85.3	25.3*	93.9	x	-6.1
Cc1nn(Cc2ccc(F)cc2)c(C)c1NC(=O)c1cc(-c2ccc3c(c2)OCO3)on1	7.5	97.8	86.3	67.9	x	-20.2
Brc1csc(/C=N/Nc2nc3ccccc3s2)c1	x	x	x	x	-1.03	x
c1ccc2c(CCNc3ncnc4nc[nH]c34)cccc2c1	x	103.3	68.3	66.7	-1.89	-15.3
Cc1ccc(C(=O)Nc2ccon2)cc1S(=O)(=O)N1CCCC1	x	97.6	88.2	95.0	-0.55	2.3
O=P(CCC(F)(F)F)(CCC(F)(F)F)CCC(F)(F)F	x	101.6	100.7	104.5	1.01	14.4
O=[N+]([O-])c1ccc(-c2nc(-c3cccs3)c(-c3cccs3)[nH]2)cc1	x	x	x	x	-4.17*	-58.5
C=CCn1c(Cc2ccc(OC)cc2)nnc1SCc1nc2ccccc2c(=O)[nH]1	-1.2	102.4	98.1	89.0	-0.01	-4.4
SMILES	Jurkat viability	Fibroblast inh	H69AR growth 86K	HUVEC inhibit	PTK2B oligo ant	F-actin modifier
CCC(=O)Nc1nc2ccccc2n1Cc1ccc(C)cc1	76.4*	x	x	x	-0.29	-10.6
COc1cc(CNCc2cccs2)ccc1OCc1ccccc1	x	x	x	x	0.04	7.4
CCOC(=O)C1=C(CNCc2ccc(C)cc2)NC(=O)NC1c1ccc(OC)cc1 (centres undefined)	34.6*	97.4	50.0	94.5	-0.31	5.1
Fc1ccccc1OCCCN1CCOCC1	-7.6	105.9	78.4	95.9	0.64	-7.7
CCCC(O)(c1ccc(Cl)cc1)C(CN1CCOCC1)c1ccccc1 (centres undefined)	x	96.5	39.6*	105.8	x	6.0
CC(/C=C/c1ccco1)=N/NC(=O)Cc1cccs1	x	x	x	x	-0.24	18.2
Oc1c(CN2CCN(c3ccccn3)CC2)cc(Cl)c2cccnc12	44.6*	34.2*	0.1*	59.6	1.06	x
Cn1c(=O)c(C(=O)Nc2ncccc2O)c(O)c2ccccc21	x	98.5	85.8	98.0	-1.17	x
CCc1nnc(NC(=O)c2c(O)c3cccc4c3n(c2=O)CC4)s1	3.4	86.4	1.8*	84.7	x	x
COc1cccc(C2NC(=O)NC(C)=C2C(=O)Nc2ccc(C)cc2)c1 (centres undefined)	-3.3	101.5	98.7	96.9	x	-6.7
CCCNC(=O)COC(=O)c1ccccc1OCc1ccc(Cl)cc1	x	x	x	x	-0.31	-1.7
CN1CCN(C(c2cccnc2)c2ccc3cccnc3c2O)CC1 (centres undefined)	2.3	86.4	15.6*	86.5	0.61	-8.3
Cc1cc(C)n(-c2nc(SCCN(C)C)c3c4c(sc3n2)CCCC4)n1	x	3.0*	2.7*	2.3*	-0.92	-30.5
O=c1c2ccccc2nc2c3ccccc3c(N3CCOCC3)nn12	3.3	95.4	76.8	95.8	x	x
CCC(=O)N(CC(=O)Nc1sc(C)c(C)c1C(N)=O)C1CCCCC1	x	x	x	x	0.16	4.0
O=C(COC(=O)[C@H](Cc1ccccc1)NC(=O)c1ccco1)NCc1ccccc1	x	x	x	x	-0.14	4.5
CC[C@H](C)C(=O)O[C@H]1C[C@@H](C)C=C2C=C[C@H](C)[C@H](CC[C@@H]3C[C@@H](O)CC(=O)O3)[C@H]21	x	46.1*	45.5	16.8*	x	x
CCN=c1scc(-c2ccc3c(c2)NC(=O)CO3)n1N=C1CCCC1	36.3*	109.4	76.4	71.5	2.75	-0.8
CC(=O)OC1COC(N2CCc3cc(Br)c([N+](=O)[O-])cc32)C(OC(C)=O)C1OC(C)=O (centres undefined)	x	x	x	x	0.55	-6.4
O=C(CSc1nnc(-c2cccs2)n1-c1ccccc1)NCc1ccc2c(c1)OCO2	-4.6	92.6	83.0	104.9	-0.67	10.9
CCN(CC)C(=O)c1ccc(CS(=O)(=O)c2ccc(OC)cc2)o1	8.8	110.4	102.8	115.9	x	14.6
Cc1ccccc1N(C)S(=O)(=O)c1ccc2[nH]cc(C(=O)NCC3CCCO3)c(=O)c2c1 (centres undefined)	x	102.1	76.5	83.9	-3.17*	x
COc1ccccc1-c1nnc2sc(-c3cnccn3)nn12	-2.3	105.4	97.2	103.9	0.21	4.3
Cc1onc(-c2ccccc2Cl)c1C(=O)N1CCCc2ccccc21	10.9	90.6	23.2*	90.1	-0.08	0.0
